Measured values from ChEMBL document CHEMBL1154860, “Synthesis and investigation of inhibition effect of fluorinated sulfonamide derivatives on carbonic anhydrase” (Eur J Med Chem, 2010).
pIC50: −log10 of the molar value. Values belong to the molecule of their own block, whether it stands above or below them. Activity calls are given as the source filed them. The rule behind the calls is not given here.

Assays:
Bos taurus = species: Bos taurus; test: Inhibition of bovine carbonic anhydrase assessed as conversion of 4-nitrophenyl acetate to 4-nitrophnolate at 0.27 to 2.07 uM after 5 mins
In short: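 Native bovine CA, concentration set from A280 (2.9 × 10^-6 M). Initial rate of 4-nitrophenyl acetate hydrolysis followed at 348 nm at pH 8. Substrate was 1.04 × 10^-3 to 1.875 × 10^-4 M, prepared in acetone/water, and inhibitors were dissolved in water. Non-enzymatic hydrolysis was subtracted, each point was run in triplicate, and values are means of 3 assays.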

[1] = Cytotoxicity in sheep RBC assessed as hemolysis at 0.125 to 1000 uM after 20 mins; format: cell-based, Ovis aries; conditions: erythrocyte
In short: (§1)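 Sheep erythrocytes were washed three times in PBS pH 7.4 just before the assay and used at a final 5% cell concentration in the same buffer. After incubation with compound, samples were centrifuged and supernatant absorbance was read at 405 nm. The 0% and 100% hemolysis references were erythrocyte stock in PBS and in distilled water, processed identically.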

[2] = Cytotoxicity in sheep RBC assessed as hemolysis at 1000 uM after 20 mins; format: cell-based, Ovis aries; conditions: erythrocyte; in short: as §1
[3] = Inhibition of bovine carbonic anhydrase assessed as conversion of 4-nitrophenyl acetate to 4-nitrophnolate after 5 mins; set-up: species or system Bos taurus
In short: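 Bovine CA at 2.9 × 10^-6 M (concentration set from A280) measured by initial rate of 4-nitrophenyl acetate hydrolysis, substrate in acetone/water over a range of concentrations. 4-Nitrophenolate formation followed at 348 nm, pH 8, with non-enzymatic hydrolysis subtracted. Inhibitors dissolved in distilled–deionized water. Triplicates at each substrate and inhibitor concentration; IC50 is the mean of 3 assays.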

[4] = Cytotoxicity in sheep RBC assessed as hemolysis at 31.25 uM after 20 mins; format: cell-based, Ovis aries; conditions: erythrocyte; in short: as §1
[5] = Cytotoxicity in sheep RBC assessed as hemolysis at 62.5 uM after 20 mins; format: cell-based, Ovis aries; conditions: erythrocyte; in short: as §1
Carbonic anhydrase 2 = Carbonic anhydrase 2 (Homo sapiens, UniProt P00918); test: Inhibition of human carbonic anhydrase 2 assessed as conversion of 4-nitrophenyl acetate to 4-nitrophnolate after 5 mins

Structure (SMILES): NS(=O)(=O)C(F)(F)C(F)(F)C(F)(F)C(F)(F)C(F)(F)C(F)(F)F
Activity [1]: Non-toxic
Activity [2]: Non-toxic
pIC50 [3]: 5.83

Structure (SMILES): [NH-]S(=O)(=O)C(F)(F)C(F)(F)C(F)(F)C(F)(F)C(F)(F)C(F)(F)C(F)(F)C(F)(F)F.[Na+] [SODIUM PERFLUOROOCTANESULFONAMIDE]
Activity [4]: Toxic
pIC50 [3]: 5.75

Structure (SMILES): NS(=O)(=O)C(F)(F)C(F)(F)C(F)(F)C(F)(F)C(F)(F)C(F)(F)C(F)(F)C(F)(F)F
Activity [5]: Toxic
pIC50 [3]: 5.80

Structure (SMILES): NS(=O)(=O)C(F)(F)C(F)(F)C(F)(F)C(F)(F)F
pIC50 [3]: 5.83

Structure (SMILES): NS(=O)(=O)C(F)(F)C(F)(F)C(F)(F)C(F)(F)F [SODIUM PERFLUOROBUTANESULFONAMIDE]
pIC50 [3]: 5.78

Structure (SMILES): [NH-]S(=O)(=O)C(F)(F)C(F)(F)C(F)(F)C(F)(F)C(F)(F)C(F)(F)F.[Na+] [SODIUM PERFLUOROHEXANESULFONAMIDE]
pIC50 (Carbonic anhydrase 2): 6.91
Activity [2]: Non-toxic
pIC50 [3]: 5.86

Structure (SMILES): CCCCCCCCS(N)(=O)=O
inhibition (Bos taurus): inactive

Results, then the molecule that gave them:

inhibition (Bos taurus): inactive
Structure (SMILES): CCCCCCS(N)(=O)=O

pIC50 [3]: 5.83
Structure (SMILES): NS(=O)(=O)C(F)(F)F [TRIFLUOROMETHANESULFONAMIDE]

pIC50 [3]: 5.76
Structure (SMILES): NS(=O)(=O)C(F)(F)C(F)(F)C(F)(F)C(F)(F)S(N)(=O)=O

pIC50 [3]: 5.68
Structure (SMILES): NS(=O)(=O)CCC(F)(F)C(F)(F)C(F)(F)C(F)(F)F

pIC50 [3]: 5.72
Structure (SMILES): NS(=O)(=O)CCC(F)(F)C(F)(F)C(F)(F)C(F)(F)C(F)(F)C(F)(F)F

pIC50 [3]: 5.78
Structure (SMILES): NS(=O)(=O)CCC(F)(F)C(F)(F)C(F)(F)C(F)(F)C(F)(F)C(F)(F)C(F)(F)C(F)(F)F

pIC50 [3]: 5.87
Structure (SMILES): CC(=O)Nc1nnc(S(N)(=O)=O)s1 [ACETAZOLAMIDE]

pIC50 [3]: 5.76
Structure (SMILES): NS(=O)(=O)C(F)(F)C(F)(F)C(F)(F)C(F)(F)C(F)(F)C(F)(F)C(F)(F)F
